Laboratory results: ChEMBL document CHEMBL1130139, “Synthesis and activity of 6-substituted purine linker amino acid immunostimulants” (1997)

Tests used:
Assay type in all cases: functional
Mus musculus [1] = species: Mus musculus; experiment: In vitro cytotoxic T-Lymphocyte (CTL) activity relative to interleukin 2 was obtained at a concentration of 10 e -7 M(+ represents 21 - 40% of interleukin 2)
Procedure, shortened: (§1)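 Splenocytes from 6- to 8-week-old female C57BL/6 and irradiated (3000 rads) DBA/2 mice, 10⁷ cells, were cultured together in RPMI 1640 with 10% FCS. Culture ran 120 h at 37 °C in 5% CO₂, with [³H]thymidine pulse of an aliquot. Percent specific lysis was scaled to IL 2 (taken as 100%) and scored 0 to ++++ in 20% bands.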

Mus musculus [2] = species: Mus musculus; experiment: In vitro cytotoxic T-Lymphocyte (CTL) activity relative to interleukin 2 was obtained at a concentration of 10 e -7 M(++ +represents 61 - 80% of interleukin 2); procedure, shortened: as §1
Mus musculus [3] = species: Mus musculus; experiment: In vitro cytotoxic T-Lymphocyte (CTL) activity relative to interleukin 2 was obtained at a concentration of 10 e -7 M(++ represents 41 - 60% of interleukin 2); procedure, shortened: as §1
Mus musculus [4] = species: Mus musculus; experiment: In vitro cytotoxic T-Lymphocyte (CTL) activity relative to interleukin 2 was obtained at a concentration of 10 e […](++ represents 41 - 60% of interleukin 2); procedure, shortened: as §1
Mus musculus [5] = species: Mus musculus; experiment: In vitro cytotoxic T-Lymphocyte (CTL) activity relative to interleukin 2 was obtained at a concentration of 10 e -7 M(++ represents 21 - 40% of interleukin 2); conditions: in the assay text read “+ represents” for “++ represents”; procedure, shortened: as §1

| SMILES | CTL activity (Mus musculus [3]) | further results |
| --- | --- | --- |
| N=C(N)NCCCC(NC(=O)OCCCCCn1cnc2c(N)ncnc21)C(=O)O (single isomer, unassigned) |  | CTL activity (Mus musculus [1]): 21 - 40% of interleukin 2; CTL activity (Mus musculus [2]): + |
| N=C(N)NCCC[C@@H](NC(=O)OCCCCCn1cnc2c(O)ncnc21)C(=O)O | 41 - 60% of interleukin 2 |  |
| CN(C)c1ncnc2c1ncn2CCCCCCOC(=O)N[C@@H](CCCNC(=N)N)C(=O)O | 41 - 60% of interleukin 2 |  |
| CN(C)c1ncnc2c1ncn2CCCCCO |  | CTL activity (Mus musculus [4]): 41 - 60% of interleukin 2 |
| CN(C)c1ncnc2c1ncn2C[C@H]1CC[C@H](COC(=O)N[C@@H](CCCNC(=N)N)C(=O)O)CC1 | 41 - 60% of interleukin 2 |  |
| N=C(N)NCCCC(NC(=O)OCCCCCn1cnc2c(S)ncnc21)C(=O)O (single isomer, unassigned) |  | CTL activity (Mus musculus [1]): 21 - 40% of interleukin 2 |
| N=C(N)NCCCC(NC(=O)OCCCCCn1cnc2c(O)ncnc21)C(=O)O (single isomer, unassigned) | 41 - 60% of interleukin 2 |  |
| CC1CN1c1ncnc2c1ncn2CCCCCOC(=O)N[C@@H](CCCNC(=N)N)C(=O)O (stereo partly specified) | 41 - 60% of interleukin 2 |  |
| N=C(N)NCCC[C@H](NC(=O)OCCCCCn1cnc2c(NC3CC3)ncnc21)C(=O)O |  | CTL activity (Mus musculus [5]): 21 - 40% of interleukin 2 |
| CN(C)c1ncnc2c1ncn2CCCCCNC(=O)OCCCCCn1cnc2c(N(C)C)ncnc21 | 41 - 60% of interleukin 2 |  |
